Experiments:
[1] = test system: Hepatitis C virus; experiment: Antiviral activity against Hepatitis C virus subtype 1a H77 subgenomic replicon expressing NS5A infected in human HuH7 cells assessed as reduction in viral replication incubated for 3 days by luciferase reporter gene assay; assay type: functional, organism-based, Hepacivirus hominis; conditions: subtype 1a H77, Huh-7, 72 h
Outline: (§1)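 HCV replicon cell assay; inhibition of replication read as decrease in luciferase signal. Percent inhibition computed at each compound concentration; EC50 (pM) from nonlinear regression fit to a 4-parameter logistic equation. Values are means of triplicate wells, with each experiment run at least twice.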

[2] = test system: Hepatitis C virus; experiment: Antiviral activity against Hepatitis C virus subtype 6a subgenomic replicon expressing NS5A infected in human HuH7 cells assessed as reduction in viral replication incubated for 3 days by luciferase reporter gene assay; assay type: functional, organism-based, Hepacivirus hominis; conditions: Huh-7, 72 h; outline: as §1
[3] = test system: Hepatitis C virus; experiment: Antiviral activity against Hepatitis C virus subtype 4a subgenomic replicon expressing NS5A infected in human HuH7 cells assessed as reduction in viral replication incubated for 3 days by luciferase reporter gene assay; assay type: functional, organism-based, Hepacivirus hominis; conditions: Huh-7, 72 h
[4] = test system: Hepatitis C virus; experiment: Antiviral activity against Hepatitis C virus subtype 1a H77 subgenomic replicon expressing NS5A L31V mutant infected in human HuH7 cells assessed as reduction in viral replication incubated for 3 days by luciferase reporter gene assay; assay type: functional, organism-based, Hepacivirus hominis; conditions: subtype 1a H77, Huh-7, 72 h
Outline: (§2)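 NS5A resistance-associated variants introduced into GT1a-H77 or GT1b-Con1 replicons. In transient assays, each variant replicon was electroporated into a Huh-7-derived cell line. Inhibition measured as drop in luciferase signal. Percent inhibition computed per concentration; EC50 from 4-parameter logistic nonlinear fit. Fold resistance is variant EC50 relative to the matching reference replicon.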

[5] = test system: Hepatitis C virus; experiment: Antiviral activity against Hepatitis C virus subtype 1a H77 subgenomic replicon expressing NS5A Q30K mutant infected in human HuH7 cells assessed as reduction in viral replication incubated for 3 days by luciferase reporter gene assay; assay type: functional, organism-based, Hepacivirus hominis; conditions: subtype 1a H77, Huh-7, 72 h; outline: as §2
[6] = test system: Hepatitis C virus; experiment: Antiviral activity against Hepatitis C virus subtype 1a H77 subgenomic replicon expressing NS5A Y93H mutant infected in human HuH7 cells assessed as reduction in viral replication incubated for 3 days by luciferase reporter gene assay; assay type: functional, organism-based, Hepacivirus hominis; conditions: subtype 1a H77, Huh-7, 72 h; outline: as §2
[7] = test system: Hepatitis C virus; experiment: Antiviral activity against Hepatitis C virus subtype 1b Con1 replicon expressing NS5A P32L mutant infected in human HuH7 cells assessed as reduction in viral replication incubated for 3 days by luciferase reporter gene assay; assay type: functional, organism-based, Hepacivirus hominis; conditions: subtype 1b Con1, Huh-7, 72 h; outline: as §2
[8] = test system: Hepatitis C virus; experiment: Resistance index, ratio of EC50 for Hepatitis C virus subtype 1a H77 subgenomic replicon expressing NS5A M28T mutant infected in human HuH7 cells to EC50 for Hepatitis C virus subtype 1a H77 subgenomic replicon expressing NS5A infected in human HuH7 cells; assay type: functional, Hepacivirus hominis
[9] = test system: Hepatitis C virus; experiment: Resistance index, ratio of EC50 for Hepatitis C virus subtype 1a H77 subgenomic replicon expressing NS5A Q30K mutant infected in human HuH7 cells to EC50 for Hepatitis C virus subtype 1a H77 subgenomic replicon expressing NS5A infected in human HuH7 cells; assay type: functional, Hepacivirus hominis
[10] = test system: Hepatitis C virus; experiment: Resistance index, ratio of EC50 for Hepatitis C virus subtype 1a H77 subgenomic replicon expressing NS5A Q30E mutant infected in human HuH7 cells to EC50 for Hepatitis C virus subtype 1a H77 subgenomic replicon expressing NS5A infected in human HuH7 cells; assay type: functional, Hepacivirus hominis
[11] = test system: Hepatitis C virus; experiment: Resistance index, ratio of EC50 for Hepatitis C virus subtype 1a H77 subgenomic replicon expressing NS5A Y93H mutant infected in human HuH7 cells to EC50 for Hepatitis C virus subtype 1a H77 subgenomic replicon expressing NS5A infected in human HuH7 cells; assay type: functional, Hepacivirus hominis
[12] = test system: Hepatitis C virus; experiment: Resistance index, ratio of EC50 for Hepatitis C virus subtype 1a H77 subgenomic replicon expressing NS5A Y93N mutant infected in human HuH7 cells to EC50 for Hepatitis C virus subtype 1a H77 subgenomic replicon expressing NS5A infected in human HuH7 cells; assay type: functional, Hepacivirus hominis
[13] = test system: Hepatitis C virus; experiment: Resistance index, ratio of EC50 for Hepatitis C virus subtype 1b Con1 subgenomic replicon expressing NS5A P32L mutant infected in human HuH7 cells to EC50 for Hepatitis C virus subtype 1b Con1 subgenomic replicon expressing NS5A infected in human HuH7 cells; assay type: functional, Hepacivirus hominis
[14] = Metabolic stability in mouse liver microsomes assessed as compound remaining at 1 uM incubated for 60 mins by UPLC-MS/MS analysis; assay type: ADME, Microsome; conditions: read-out: Stability
Outline: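 Pooled mouse, rat or human liver microsomes (0.5 mg/mL) with 1 μM compound, 1 mM NADPH, 5 mM MgCl₂ and 100 mM potassium phosphate pH 7.4. Pre-incubated 5 min at 37 °C, started with NADPH, then run 60 min at 37 °C. Quenched with ice-cold acetonitrile containing internal standard; parent remaining measured by UPLC-MS/MS.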

[15] = Cmax in dog at 5 mg/kg, po by UPLC-MS/MS analysis; assay type: ADME, organism-based, Canis lupus familiaris; parameters: dose 5 mg/kg, route oral; conditions: in vivo
[16] = AUC (0 to infinity) in dog at 5 mg/kg, po by UPLC-MS/MS analysis; assay type: ADME, organism-based, Canis lupus familiaris; parameters: dose 5 mg/kg, route oral, time infinity; conditions: in vivo
[17] = Drug distribution in rat plasma at 10 mg/kg, po incubated for 0.5 hrs by UPLC-MS/MS analysis; assay type: ADME, organism-based
Outline: (§3)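 Oral dosing in mice and rats; compound measured in plasma and liver by UPLC-MS/MS at each time point, n = 3 (mean ± SD). LPR is mean liver concentration divided by mean plasma concentration.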

[18] = Drug distribution in rat plasma at 10 mg/kg, po incubated for 3 hrs by UPLC-MS/MS analysis; assay type: ADME, organism-based; outline: as §3
[19] = Drug distribution in mouse liver at 10 mg/kg, po incubated for 0.5 hrs by UPLC-MS/MS analysis; assay type: ADME, organism-based; conditions: read-out: Drug uptake; outline: as §3
[20] = Drug distribution in mouse liver at 10 mg/kg, po incubated for 24 hrs by UPLC-MS/MS analysis; assay type: ADME, organism-based; conditions: read-out: Drug uptake; outline: as §3
[21] = Drug distribution in rat liver at 10 mg/kg, po incubated for 0.5 hrs by UPLC-MS/MS analysis; assay type: ADME, organism-based; conditions: read-out: Drug uptake; outline: as §3
[22] = Drug distribution in rat liver at 10 mg/kg, po incubated for 3 hrs by UPLC-MS/MS analysis; assay type: ADME, organism-based; conditions: read-out: Drug uptake; outline: as §3
[23] = Drug distribution in rat liver at 10 mg/kg, po incubated for 8 hrs by UPLC-MS/MS analysis; assay type: ADME, organism-based; conditions: read-out: Drug uptake; outline: as §3
[24] = Ratio of drug distribution in mouse liver to drug distribution in mouse plasma measured after 0.5 hrs by UPLC-MS/MS analysis; assay type: ADME, cell-free; outline: as §3
[25] = Ratio of drug distribution in mouse liver to drug distribution in mouse plasma measured after 3 hrs by UPLC-MS/MS analysis; assay type: ADME, cell-free; outline: as §3
[26] = Ratio of drug distribution in rat liver to drug distribution in rat plasma measured after 3 hrs by UPLC-MS/MS analysis; assay type: ADME, cell-free; outline: as §3
[27] = Ratio of drug distribution in rat liver to drug distribution in rat plasma measured after 8 hrs by UPLC-MS/MS analysis; assay type: ADME, cell-free; outline: as §3
[28] = Toxicity in mouse assessed as reduction in body weight at 300 mg/kg, po administered for 14 days and measured on day 14; assay type: organism-based; conditions: in vivo, 336 h
Outline: (§4)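 Mice randomised after acclimation into two groups of 5 males and 5 females. Compound at 300 mg/kg or vehicle alone given once daily by oral gavage for 14 days. Clinical signs observed daily. Body weight and food intake recorded on day 1, then twice weekly. Animals killed after the 14th dose.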

[29] = Toxicity in mouse assessed as effect on hematological parameters at 300 mg/kg, po administered for 14 days and measured on day 14; assay type: organism-based; conditions: in vivo, 336 h; outline: as §4

## COC(=O)N[C@H](C(=O)N1CCC[C@H]1C(=O)Nc1ccc([C@@H]2CC[C@@H](c3ccc(NC(=O)[C@@H]4CCCN4C(=O)[C@@H](NC(=O)OC)[C@@H](C)OC)cc3)N2c2cc(F)c(N3CC[Si](C)(C)CC3)c(F)c2)cc1)[C@@H](C)OC
[1]
  EC50: 1.2 pM
[2]
  EC50: 0.017 nM
[3]
  EC50: 0.33 pM
[4]
  EC50: 0.027 nM
[5]
  EC50: 0.0375 nM
[6]
  EC50: > 1 nM
[7]
  EC50: 1.64 pM
[8]
  Ratio EC50: 1.9
[9]
  Ratio EC50: 30.5
[10]
  Ratio EC50: 175
[11]
  Ratio EC50: >833
[12]
  Ratio EC50: >203
[13]
  Ratio EC50: 1
[14]
  remaining at 1 h, 1 µM: 60.4%
[15]
  Cmax: 395 ng/mL
[16]
  AUC: 10100 ng·h/mL
[17]
  concentration at 0.5 h: 40.9 ng/mL
[18]
  concentration at 3 h: 45.2 ng/mL
[19]
  concentration at 0.5 h: 436 ng/g
[20]
  concentration at 24 h: 625 ng/g
[21]
  concentration at 0.5 h: 359 ng/g
[22]
  concentration at 3 h: 1110 ng/g
[23]
  concentration at 8 h: 293 ng/g
[24]
  Kp at 0.5 h: 8.8
[25]
  Kp at 3 h: 24.6
[26]
  Kp at 3 h: 5.2
[27]
  Kp at 8 h: 10.7
[28]
  Activity: Non-Toxic
[29]
  Activity: Non-Toxic

— ChEMBL document CHEMBL4402601, “Discovery of a Silicon-Containing Pan-Genotype Hepatitis C Virus NS5A Inhibitor” (J Med Chem, 2020)
